# Screening data deposited in PubChem by several laboratories.
# GASC-1 inh = blocks human GASC-1 demethylase activity. inhibition, % at 2.35 µM. GST-JMJD2C(1-420) H3K9me3 demethylation, DELFIA europium. AID 2099. Q9H3R0. 330,000 tested, 0.069% active;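 active = more than half of a compound's replicate wells show inhibition beyond 50%, single wells judged on their own value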;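 also: signal counts dimethyl H3K9 product captured on neutravidin plate; 0% = median of DMSO wells and 100% = 0.3 times that DMSO median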
# Target sequence (Q9H3R0 1-420 limits assumed): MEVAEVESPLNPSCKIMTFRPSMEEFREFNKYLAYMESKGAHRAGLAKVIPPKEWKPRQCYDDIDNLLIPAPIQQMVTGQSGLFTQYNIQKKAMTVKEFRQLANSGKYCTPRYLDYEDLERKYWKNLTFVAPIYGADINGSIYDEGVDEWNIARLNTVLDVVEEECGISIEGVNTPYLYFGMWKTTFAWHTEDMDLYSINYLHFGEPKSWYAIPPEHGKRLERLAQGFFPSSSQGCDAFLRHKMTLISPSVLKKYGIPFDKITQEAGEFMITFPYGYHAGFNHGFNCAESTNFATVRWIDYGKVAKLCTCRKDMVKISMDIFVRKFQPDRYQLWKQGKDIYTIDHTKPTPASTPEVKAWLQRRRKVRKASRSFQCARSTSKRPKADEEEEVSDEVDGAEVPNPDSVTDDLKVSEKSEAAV
# SIAE inh = blocks human sialic acid acetylesterase. Q9HAT2. SIAE FP-Rh probe binding, fluorescence polarization. inhibition, % at 9.66 µM. 370,000 tested, 0.69% active. AID 1053197;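 active = inhibition above a cutoff: mean of compounds within the control limits plus 3 SD of those, cut at about 17% in these data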;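 also: 0% = plate median of compound wells and 100% = probe without SIAE protein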
# mABHD4 FP = inhibitors of mouse ABHD4; Q8VD66; purified mABHD4, FP-Rh probe fluorescence polarization; inhibition, % at 8.92 µM; 370,000 tested, 0.54% active;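 active = inhibition exceeding the mean over every tested compound plus 3 SD, cut at about 30% in these data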;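 also: 0% = plate median of compound wells and 100% = S159A mutant with DMSO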
#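 assay system = mABHD4 protein | compound dosing = single nominal dose of 8.92 µM, 0.89% DMSO final | read-out basis = percent inhibition of probe binding, normalized to plate controls | schedule = Enzyme–compound pre-incubation 45 min, then probe 60 min, both 25 °C | detection = fluorescence polarization, excitation 525 nm, emission 598 nm, BODIPY TMR filters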
# PRMT1 inh = inhibitors of human PRMT1 | Q99873 | recombinant PRMT1, activity-based probe fluorescence polarization | inhibition, % at 2.79 µM | 370,000 tested, 1.3% active;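 active = inhibition above about 21% made by adding two undisclosed values, limit read from the data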
# HTRA1 inhibitor = blocks human HTRA1 serine peptidase. recombinant HTRA1, FP-rhodamine activity-based probe, fluorescence polarization. inhibition, % at 5.96 µM. 340,000 tested, 0.5% active. AID 504803; in the data active = inhibition above about 36%;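 also: 0% = enzyme with DMSO and 100% = wells lacking enzyme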
# HTRA1 inh conf = HTRA1 (human) inhibition, confirmation; 1,600 tested, 66% active; recombinant HTRA1, FP-rhodamine activity-based probe, fluorescence polarization; inhibition, % at 5.96 µM; shares compounds with HTRA1 inhibitor;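 active = mean inhibition over three repeats above a set limit taken from the earlier primary screen, cut at about 37% in these data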;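 also: 0% = HTRA1 with DMSO and 100% = wells lacking HTRA1; inhibitors block probe binding so polarization drops and inhibition rises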
# mABHD4 conf = confirmation of mouse ABHD4 inhibitors | shares compounds with mABHD4 FP | purified mABHD4, FP-Rh probe fluorescence polarization | inhibition, % at 8.92 µM | 1,800 tested, 55% active;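 active = mean inhibition across replicates above the hit cutoff set in the primary screen, cut at about 30% in these data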;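 also: 0% = wild-type ABHD4 with DMSO and 100% = catalytically dead S159A mutant with DMSO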
# * = called active by the depositor; nt = no result given. A selection: hits, their analogues and other compounds. The true share with any hit is near 2.4%.
SMILES,GASC-1 inh,SIAE inh,mABHD4 FP,PRMT1 inh,HTRA1 inhibitor,HTRA1 inh conf,mABHD4 conf
C/C(=N/NC(=O)c1cc(O)c(O)c(O)c1)c1ccc([N+](=O)[O-])cc1,70,13,32*,16,76*,57*,26
Oc1c(CN2CCN(c3ccccc3)CC2)cc(Br)c2cccnc12,-14,6,15,0,56*,44*,nt
Cc1cc2cc(CNC(=S)Nc3ccc(OC(F)(F)F)cc3)ccc2n1C,8,1,15,12,41*,11,nt
CN(C1=C(NC(=O)c2ccc(Cl)cc2)C(=O)c2ccccc2C1=O)c1ccccc1,9,1,56*,3,73*,65*,71*
O=C(N/N=C/c1cc(Br)c(O)c(Br)c1O)c1ccc2c(c1)OCCO2,-3,14,49*,2,44*,41*,58*
O=c1cc2oc3cc(O)c(O)cc3c(-c3ccccc3[N+](=O)[O-])c-2cc1O,57*,14,53*,17,59*,68*,55*
O=c1[nH]nc(CNc2ccc(O)cc2)c2ccccc12,-16,79*,82*,25*,85*,9,37*
Cc1cccc(NC(=O)NCc2ccc3c(c2)cc(C)n3C)c1,2,7,42*,9,40*,-7,-3
N#C/C(=C\c1ccc(O)c(O)c1)C(=O)NCCCc1ccccc1,-28,14,34*,1,66*,77*,52*
Oc1ccc2[nH]cc(-c3cccs3)c2c1-c1ccccc1,nt,2,27,5,nt,nt,nt
Nc1[nH]n(-c2ccccc2)c(=O)c1N=Nc1ccc2ncsc2c1,24,13,48*,23*,36*,26,65*
O=C(NCc1ccccn1)C1Nc2ccc(C(F)(F)F)cc2C2C=CCC12 (stereo not drawn),-2,16,32*,10,45*,4,4
Nc1ccc(Nc2ccccc2N)cc1,-9,9,24,0,64*,83*,nt
COC/C=C/C1=CC2=CC(=O)C(C)(OC(=O)c3cccs3)C(=O)C2=CO1 (stereo not drawn),3,nt,nt,nt,nt,nt,nt
NC(C(=O)O)C1ON=C(Cl)C1O (stereo not drawn),nt,9,4,0,-2,nt,nt
C=Cn1cc(CNC[C@H]2O[C@@H](n3ccc(N)nc3=O)[C@H](O)[C@@H]2O)c(C)n1,nt,2,-3,-4,3,nt,nt
COc1cc(/C=N/NC(=O)c2cc3ccccc3cc2O)ccc1OCCN1CCCCC1,0,11,29,-2,48*,25,nt
CCCCOc1ccc(CN2CCCCC2)cc1,8,4,7,0,-2,nt,nt
CC(=O)COc1ccc2c(C)c(C)c(=O)oc2c1,-5,-4,-3,-2,10,nt,nt
Cc1ccc(C)c(S(=O)(=O)Nc2ccc3[nH]c(=O)[nH]c3c2)c1,-16,0,10,5,9,nt,nt
CCN(CC)c1ccc(N=C2C(=O)Nc3ccccc32)cc1,2,15,46*,30*,63*,44*,51*
O=C1C=C(Nc2ccccc2)c2ccccc2C1=O,-21,3,12,6,2,nt,nt
CCOC(=O)NC(=O)/C(C#N)=C\Nc1ccc(Cl)cc1Cl,4,-2,-2,-1,1,nt,nt
O=[N+]([O-])c1ccccc1NC(=S)N/N=C/c1ccc(O)c(O)c1,5,8,51*,8,80*,73*,36*
O=S(=O)(Nc1nc2ccccc2s1)c1cc(F)ccc1F,14,-5,-39,-2,-3,nt,nt
COc1ccc(N/N=C(/N=Nc2nc(C)cc(=O)[nH]2)c2ccccc2)cc1,12,9,40*,6,71*,76*,42*
C[C@@H]1CN([C@@H](C)CO)C(=O)CCCn2cc(nn2)CO[C@H]1CN(C)C(=O)c1ccc(N2CCN(C)CC2)cc1,nt,2,3,-1,nt,nt,nt
CCCCCCCCCCCCCCCC[N+](C)(C)CCl,nt,-3,50*,1,65*,74*,12
